According to ChEMBL document CHEMBL3414506 (J Med Chem, 2015):
pIC50, pKi: −log10 of the molar value.

Legend:
[1] = biological target: T1, Steroid 17-alpha-hydroxylase/17,20 lyase (Homo sapiens, UniProt P05093); assay: Inhibition of human CYP17 using 17alpha-hydroxypregnenolone substrate
T1 sequence (P05093 whole entry): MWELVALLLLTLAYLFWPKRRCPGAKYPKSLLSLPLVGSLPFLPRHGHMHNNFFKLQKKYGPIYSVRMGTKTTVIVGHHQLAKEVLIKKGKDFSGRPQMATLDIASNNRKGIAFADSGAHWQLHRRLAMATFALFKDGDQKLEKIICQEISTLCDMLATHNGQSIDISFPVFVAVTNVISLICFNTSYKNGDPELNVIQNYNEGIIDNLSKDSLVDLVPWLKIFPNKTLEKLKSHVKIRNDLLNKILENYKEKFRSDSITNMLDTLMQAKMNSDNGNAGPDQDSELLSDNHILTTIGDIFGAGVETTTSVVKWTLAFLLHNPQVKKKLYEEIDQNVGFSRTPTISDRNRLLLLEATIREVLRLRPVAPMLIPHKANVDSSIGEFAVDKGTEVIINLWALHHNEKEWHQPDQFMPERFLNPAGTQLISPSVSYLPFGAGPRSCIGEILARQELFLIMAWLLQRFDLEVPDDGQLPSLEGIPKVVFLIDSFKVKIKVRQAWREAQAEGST

[2] = Growth inhibition of human castration-resistant prostate cancer cells; type: functional, cell-based; conditions: Cancer cell lines
[3] = Tmax in SCID mouse at 50 mg/kg, sc; type: ADME, organism-based; set-up: dose 50 mg/kg, route subcutaneous; conditions: in vivo
Method in brief: (§1)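 Male SCID mice were dosed subcutaneously at 50 or 100 mg/kg. Plasma levels were measured by reverse-phase HPLC against an internal standard, with a detection limit of 100 ng/mL and inter- and intra-assay variability under 10%. Parameters were calculated noncompartmentally from the plasma concentration–time profile.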

[4] = Cmax in SCID mouse at 100 mg/kg, sc; type: ADME, organism-based; set-up: dose 100 mg/kg, route subcutaneous; conditions: in vivo; method in brief: as §1
[5] = AUC in SCID mouse at 50 mg/kg, sc; type: ADME, organism-based; set-up: dose 50 mg/kg, route subcutaneous; conditions: plasma; method in brief: as §1
LAPC4 [6] = assay: Antitumor activity against human LAPC4 cells xenografted in SCID mouse assessed as regression of tumor volume at 0.13 mmol/kg, sc dosed twice daily; type: functional
Mus musculus [7] = assay: Volume of distribution in SCID mouse at 100 mg/kg, sc; type: ADME, organism-based; set-up: dose 100 mg/kg, route subcutaneous; conditions: in vivo; method in brief: as §1
Mus musculus [8] = assay: Drug elimination constant in SCID mouse at 50 mg/kg, sc; type: ADME, organism-based; set-up: dose 50 mg/kg, route subcutaneous; conditions: in vivo; method in brief: as §1
Mus musculus [9] = assay: Volume of distribution in SCID mouse at 50 mg/kg, sc; type: ADME, organism-based; set-up: dose 50 mg/kg, route subcutaneous; conditions: in vivo; method in brief: as §1
[10] = Mean residence time in SCID mouse at 50 mg/kg, sc; type: ADME, organism-based; set-up: dose 50 mg/kg, route subcutaneous; conditions: in vivo; method in brief: as §1
LAPC4 [11] = assay: Antitumor activity against human LAPC4 cells xenografted in SCID mouse with castration assessed as regression of tumor volume at 0.13 mmol/kg, sc dosed twice daily; type: functional
[12] = Mean residence time in SCID mouse at 100 mg/kg, sc; type: ADME, organism-based; set-up: dose 100 mg/kg, route subcutaneous; conditions: in vivo; method in brief: as §1
[13] = Clearance in SCID mouse at 50 mg/kg, sc; type: ADME, organism-based; set-up: dose 50 mg/kg, route subcutaneous; conditions: in vivo; method in brief: as §1
Plasma [14] = assay: Drug metabolism in mouse plasma assessed as retention time of metabolite by reverse phase HPLC method; type: ADME, cell-free
Method in brief: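 Mouse plasma was analysed by reverse-phase HPLC after subcutaneous dosing. The parent compound, an internal standard, the metabolite and endogenous components were resolved by retention time.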

LAPC4 [15] = assay: Antitumor activity against human LAPC4 cells xenografted in SCID mouse assessed as reduction in tumor volume at 0.15 mmol/kg, sc dosed twice daily starting 1 day after tumor cell inoculation and measured after 16 weeks of treatment; type: functional
Method in brief: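 3 × 10^7 LAPC-4 cells were injected subcutaneously into the dorsal flank of male SCID mice. From 1 day after inoculation, mice received 0.15 mmol/kg s.c. twice daily, alongside vehicle and castrated groups. The dose was cut by 78.6% for one interval, then resumed. Tumour volume was measured weekly, and percent change was computed after 16 weeks.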

Mus musculus [16] = assay: Elimination half life in SCID mouse at 50 mg/kg, sc; type: ADME, organism-based; set-up: dose 50 mg/kg, route subcutaneous; conditions: in vivo; method in brief: as §1
[17] = AUC in SCID mouse at 100 mg/kg, sc; type: ADME, organism-based; set-up: dose 100 mg/kg, route subcutaneous; conditions: plasma; method in brief: as §1
[18] = Cmax in SCID mouse at 50 mg/kg, sc; type: ADME, organism-based; set-up: dose 50 mg/kg, route subcutaneous; conditions: in vivo; method in brief: as §1
Plasma [19] = assay: Retention time in mouse plasma by reverse phase HPLC method; type: ADME, cell-free
Method in brief: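 Mouse plasma from male SCID mice dosed s.c. at 50 or 100 mg/kg, analysed by validated reverse-phase HPLC with an internal standard. Analyte resolved from the internal standard, a metabolite and endogenous plasma components. Calibration linear; inter- and intra-assay variability under 10%; detection limit 100 ng/mL.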

LAPC4 [20] = assay: Antitumor activity against human LAPC4 cells xenografted in SCID mouse assessed as tumor volume at 0.13 mmol/kg, sc dosed twice daily (reference value: 2410.28 mm3); type: functional
Mus musculus [21] = assay: Elimination half life in SCID mouse at 100 mg/kg, sc; type: ADME, organism-based; set-up: dose 100 mg/kg, route subcutaneous; conditions: in vivo; method in brief: as §1
[22] = Tmax in SCID mouse at 100 mg/kg, sc; type: ADME, organism-based; set-up: dose 100 mg/kg, route subcutaneous; conditions: in vivo; method in brief: as §1
[23] = biological target: T1, Steroid 17-alpha-hydroxylase/17,20 lyase; assay: Inhibition of human CYP17 up to 10 uM using 17alpha-hydroxypregnenolone substrate relative to control
Method in brief: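 CYP17 assay with 17α-hydroxypregnenolone substrate at 10 μM (Km 560 nM). Screening used 150 nM inhibitor, tested up to 10 μM. Values are the mean ± SDM of at least two experiments.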

[24] = biological target: T1, Steroid 17-alpha-hydroxylase/17,20 lyase; assay: Inhibition of human CYP17 expressed in Escherichia coli
Method in brief: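 Whole-cell assay: intact Escherichia coli cells expressing human CYP17 used as the enzyme source; inhibition expressed as IC50.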

## C[C@]12CCC(=O)C=C1CC[C@@H]1[C@@H]2CC[C@]2(C)C(n3cncn3)=CC[C@@H]12
[1]
  pIC50: 7.26
  pKi: 7.39

## C[C@]12CC[C@H](O)CC1=CC[C@@H]1[C@@H]2CC[C@]2(C)C(n3cnc4ccccc43)=CC[C@@H]12 [GALETERONE]
[2]
  pIC50: 5.54
[3]
  Tmax: 30 min
[4]
  Cmax: 32200 ng/mL
[5]
  AUC: 24000 ng·h/mL
LAPC4 [6]
  inhibition in vivo at 130 µmol/kg: 26.6%
Mus musculus [7]
  Vd: 3.27639 L/kg
Mus musculus [8]
  Kel: 0.942 h⁻¹
Mus musculus [9]
  Vd: 2.09899 L/kg
[10]
  MRT: 65.4 min
LAPC4 [11]
  inhibition in vivo at 130 µmol/kg: 60.7%
[12]
  MRT: 60.5 min
[13]
  CL/F: 33.1 mL/min/kg
Plasma [14]
  Retention_time: 17.3 min
LAPC4 [15]
  inhibition in vivo at 150 µmol/kg: 93.8%
Mus musculus [16]
  beta t1/2: 44.17 min
[17]
  AUC: 30200 ng·h/mL
[18]
  Cmax: 16800 ng/mL
Plasma [19]
  Retention_time: 21.6 min
LAPC4 [20]
  Activity: 6.94 mm3
Mus musculus [21]
  beta t1/2: 36.6 min
[22]
  Tmax: 30 min

## C[C@]12CC[C@H](O)CC1=CC[C@@H]1[C@@H]2CC[C@]2(C)C(n3ncnn3)=CC[C@@H]12
[23]
  inhibition (INH): Not Active

## C[C@]12CC[C@H](O)CC1=CC[C@@H]1[C@@H]2CC[C@]2(C)C(n3ccnc3)=CC[C@@H]12
[24]
  pIC50: 7.30
Plasma [19]
  Retention_time: 11.5 min

## CC(O)(CS(=O)(=O)c1ccc(F)cc1)C(=O)Nc1ccc(C#N)c(C(F)(F)F)c1 (centres undefined) [BICALUTAMIDE]
[2]
  pIC50: 4.74

## C[C@]12CC[C@H](O)CC1=CC[C@@H]1[C@@H]2CC[C@]2(C)C(n3nccn3)=CC[C@@H]12
[23]
  inhibition (INH): Not Active

## C[C@]12CC[C@H](O)CC1=CC[C@@H]1[C@@H]2CC[C@]2(C)C(n3cnnn3)=CC[C@@H]12
[23]
  inhibition (INH): Not Active
